Source: PubChem BioAssay AID624204 (Sanford-Burnham Center for Chemical Genomics, 2012)
About 770 (0.21%) of roughly 360,000 compounds were called active. The sample holds actives, similar compounds and a random draw of the others, so the mix is not that of the screen.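 Rule for the calls: active = inhibition at least 30% at 10 µM, raw YFP signal under a set limit, fluorescence ratio 0.5 to 1.5; inactive = the rest.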

These compounds were tested against Sentrin-specific protease 1 (Homo sapiens) (UniProt Q9P0U3) (assay: human SENP1 catalytic domain inhibitors, primary screen, biochemical, FRET, uHTS (AID 624204;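 note: 0% = enzyme with DMSO and 100% = no enzyme wells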)). Conditions: recombinant SENP1 catalytic domain, CyPet-SUMO1-YPet FRET cleavage; at 10 µM; stronger effect = higher value.
Sentrin-specific protease 1 (Homo sapiens), sequence (Q9P0U3 419-644 limits assumed): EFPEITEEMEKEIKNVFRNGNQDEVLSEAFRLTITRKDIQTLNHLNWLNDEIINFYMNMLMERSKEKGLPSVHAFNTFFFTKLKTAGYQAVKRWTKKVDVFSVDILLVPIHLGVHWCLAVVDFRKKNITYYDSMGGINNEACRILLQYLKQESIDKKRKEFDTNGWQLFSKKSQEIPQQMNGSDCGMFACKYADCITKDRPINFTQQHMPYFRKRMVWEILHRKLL
Summary of the method: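 Assay system: hSENP1 catalytic domain, recombinant. Amount: SENP1 enzyme, 20 pM final. Schedule: 50 min reaction, RT, dark. Technique: FRET, CFP and YFP emission. Control set: no-enzyme wells low, DMSO-plus-enzyme wells high control.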
`O=C1/C(=C/c2coc3ccc(O)cc3c2=O)SC(=S)N1c1ccccc1` was tested, and the inhibition was 46.8% (active). In the case of `O=C(CCN1C(=O)c2ccccc2C1=O)NNC(=O)c1ccc(Cl)cc1Cl`, the inhibition is reported as 1.7% (inactive). In the case of `CCOc1ccc(OCC(=O)OC(C)C(=O)NC2CCCCC2C)cc1` (configuration not stated), the inhibition is reported as 0.477% (inactive). `O=S1(=O)CCN(C2CCCCCCCCCCC2)CC1` was tested, and the inhibition was 1.39% (inactive). In the case of `O=C(CNC(=O)c1ccc(Cl)cc1Cl)NCC(=O)Nc1ccccc1N1CCOCC1`, the inhibition is reported as 4.8% (inactive). `CCOc1ccc(NS(=O)(=O)c2ccc(C(=O)NCC(c3ccccc3OC)N3CCCC3)cc2)cc1` (configuration not stated) was tested, and the inhibition was -1.55% (inactive). `CCOC(=O)[C@H]1[C@H]2COc3ccc(Cl)cc3[C@@H]2N2C(=O)c3cc(C)ccc3NC(=O)[C@@]12C` was tested, and the inhibition was 1.07% (inactive). For `CC(C)(C)c1cc(NC(=O)NN2CCOCC2)nn1-c1c(Cl)cc(Cl)cc1Cl`, the inhibition was 2.79% (inactive). `O=C(COC(=O)/C=C/c1ccc(Br)o1)Nc1cccc(S(=O)(=O)N2CCOCC2)c1` was tested, and the inhibition was -7.92% (inactive). `Cn1c(-c2sccc2OCc2cccc(C(F)(F)F)c2)n[nH]c1=S` was tested, and the inhibition was 2.98% (inactive). For `CCn1nc(C(=O)NNC(=O)C2CSC3(C)CCC(=O)N23)c2ccccc2c1=O` (configuration not stated), the inhibition was 1.35% (inactive). With `O=C(NCCC1CCCCN1S(=O)(=O)c1cccs1)C(=O)Nc1ccc(F)cc1F` (configuration not stated) the inhibition was 0.809% (inactive). In the case of `COc1ccc(-c2c(C#N)cnc(C)c2C)c(O)c1OC`, the inhibition is reported as 0.472% (inactive). In the case of `CC1=CC2=NC(=O)/C(=C/c3coc4ccccc4c3=O)C(=N)N2O1`, the inhibition is reported as -38.6% (inactive). For `COc1cc(/C=C2\CCCc3c2nc2ccccc2c3C(=O)O)cc(Cl)c1O`, the inhibition was 54.9% (active). `CCn1nnnc1SCC(=O)c1ccc(C)cc1C` was tested, and the inhibition was 1.48% (inactive). In the case of `CCc1ccc(C(=O)NN=C2CCCCCC2)s1`, the inhibition is reported as 1.74% (inactive). `Cn1cc(/C=C/C(=O)N2CCCC(C(=O)c3ccc(C(F)(F)F)cc3)C2)cn1` (configuration not stated) was tested, and the inhibition was 0.414% (inactive). With `O=C1/C(=C\c2ccc(O)cc2)CCC1CNc1ccc(Cl)cc1` (configuration not stated) the inhibition was -58.8% (inactive). `Cc1cc(C(=O)N/N=C/c2ccc(N3CCOCC3)cc2)c(C)o1` was tested, and the inhibition was 33.5% (active). For `N#CCC(=O)NC1CCC(CC2CCC(NC(=O)CC#N)CC2)CC1` (configuration not stated), the inhibition was -0.386% (inactive). `CN(C)c1ccc(Nc2c3c4c(cccc4n(C)c2=O)C(=O)c2ccccc2-3)cc1` was tested, and the inhibition was 60.4% (active). For `COc1ccc(Cl)cc1C=CC=NNC(=O)c1ccncc1`, the inhibition was 2.79% (inactive). With `O=C(C[C@H]1C[C@H]2c3cc(NS(=O)(=O)c4ccc(F)cc4)ccc3O[C@H]2[C@H](CO)O1)NCc1cc(F)ccc1F` the inhibition was -0.578% (inactive). In the case of `O=C(OCC(=O)N1CCCCCC1)c1ccc(Br)c(S(=O)(=O)N2CCOCC2)c1`, the inhibition is reported as 2.31% (inactive). In the case of `Cc1ccc(NC(=O)Cn2c(=O)n(CCC(=O)NC3CCN(Cc4ccccc4)CC3)c(=O)c3ccccc32)cc1`, the inhibition is reported as 2.04% (inactive). For `COc1ccc(C(=O)C[n+]2ccc(N)c(C)c2C)cc1`, the inhibition was 1.97% (inactive). For `O=C(CCn1nnc2ccccc2c1=O)N[C@@H](Cc1c[nH]c2ccccc12)C(=O)O`, the inhibition was 0.24% (inactive). `O=C(NC(=S)Nc1cccc2c(O)cccc12)c1cccc(Br)c1` was tested, and the inhibition was -10.5% (inactive). In the case of `O=[N+]([O-])c1ccc(N=NNc2ccc([N+](=O)[O-])cc2)cc1`, the inhibition is reported as 67.8% (active). `O=C1C2C3C=CC(C4CC34)C2C(=O)N1/N=C/c1ccc(-c2ccccc2[N+](=O)[O-])o1` (configuration not stated) was tested, and the inhibition was -25.8% (inactive). With `CC(C)Cn1cnc2c1c(=O)n(CC(O)c1ccccc1)c(=O)n2CC(C)C` (configuration not stated) the inhibition was 1.26% (inactive). `Cc1ccccc1Nc1c(-c2ccccc2)nc2ncccn12` was tested, and the inhibition was 14.2% (inactive). `CN(C)C(=O)c1cccc(-c2cnc3c(NC=O)cc(-c4ccc(C(=O)N5CCOCC5)cc4)cn23)c1` was tested, and the inhibition was -29.9% (inactive). For `O=C(COc1ccc(/C=N/NS(=O)(=O)c2ccccc2)cc1)NCCc1ccccc1`, the inhibition was 3.48% (inactive). With `CC(C)NC(=O)C1(C)CCCCCN1C(=O)c1ccc(-c2ccccc2)cc1` (configuration not stated) the inhibition was 0.518% (inactive). For `Nn1c(SCC(=O)Nc2nccs2)nncc1=O`, the inhibition was 2.89% (inactive). In the case of `Cc1ccccc1CN1C(=O)CSCC1(C)C(=O)Nc1c(C)cccc1C` (configuration not stated), the inhibition is reported as -2.15% (inactive). In the case of `COc1ccc(/C=C(\NC(=O)c2ccc(OCC(C)C)cc2)C(=O)OCc2ccco2)cc1`, the inhibition is reported as -2.88% (inactive). With `CCCn1c(=O)c2ccccc2n2c(SCC(=O)/C(C#N)=C(\C)N)nnc12` the inhibition was -2.1% (inactive). With `Fc1cccc(Cc2c(-c3cccc(Cl)c3)nc3ccc(Br)cn23)c1` the inhibition was 45.8% (active). For `Cc1nn2c(c1-c1ccccc1)N=C(c1ccco1)CC2c1ccccc1` (configuration not stated), the inhibition was 38.7% (active). `CCOc1ccc(N(CC(=O)Nc2cccc(OC)c2)S(C)(=O)=O)cc1` was tested, and the inhibition was -0.216% (inactive). In the case of `O=C(O)c1cc2ccccc2c(=O)s1`, the inhibition is reported as 2.49% (inactive). `Fc1ccc(CNCc2ccc(Br)cc2)cc1` was tested, and the inhibition was 0.319% (inactive). For `Cc1c(C(=O)NCCN2C(=O)S/C(=C\c3cccs3)C2=O)cccc1[N+](=O)[O-]`, the inhibition was 5.33% (inactive). In the case of `Cc1ccc2c(c1)N(C(=O)CCC(=O)N1CCc3ccccc3C1)CCO2`, the inhibition is reported as 1.45% (inactive). With `Cc1nc2nc(C)c(CCC(=O)N3CCN(c4ccccc4)CC3)c(C)n2n1` the inhibition was 0.72% (inactive). In the case of `COc1ccc(S(=O)(=O)N2CCOC2CNC(=O)C(=O)NCc2ccc(F)cc2)cc1` (configuration not stated), the inhibition is reported as 0.939% (inactive). For `COC(=O)c1ccc(CNC(=O)C2CCC(=O)N(Cc3ccccn3)C2)cc1` (configuration not stated), the inhibition was 0.319% (inactive). With `CSc1ccc(CN2C(=O)NC3(CCCCCC3)C2=O)cc1` the inhibition was 1.11% (inactive). With `Cc1ccc(F)c(NC(=O)CCc2ccccc2)c1` the inhibition was -0.0761% (inactive). With `CCCCCn1nnnc1-c1nc2cc3ccccc3cc2[nH]c1=O` the inhibition was 70.6% (active). In the case of `CCCC1OC23CCCCC2C(C#N)(C#N)C1(C#N)C(=N)O3` (configuration not stated), the inhibition is reported as -28.3% (inactive). In the case of `COc1ccc(-n2nc(C(=O)NCC(=O)N3CCCCCC3)c3ccccc3c2=O)cc1Cl`, the inhibition is reported as -0.802% (inactive). In the case of `CC(C)c1cc(C(=O)N/N=C/c2ccoc2)c(O)c(C(C)C)c1`, the inhibition is reported as 1.94% (inactive). In the case of `CCOC(=O)N1CCN(CC(=O)c2ccc3c(c2)CCN3)CC1`, the inhibition is reported as -2.56% (inactive). For `O=C1CC[C@@H]2CC3(C[C@@H]4CCN1[C@H]24)Nc1cc([N+](=O)[O-])ccc1NC3=NC1CCCCC1` (some centres not stated), the inhibition was 51% (active). With `O=[N+]([O-])/C(N=Nc1ccccc1)=N\Nc1ccccc1` the inhibition was 0.203% (inactive). With `O=C(Nc1ccc2c(c1)OCCO2)C1c2ccccc2OCC(=O)N1Cc1ccccn1` (configuration not stated) the inhibition was -6.74% (inactive). `CC1CCN(C2=NC(=O)/C(=C/c3cn[nH]c3-c3ccccc3)S2)CC1` was tested, and the inhibition was -1.05% (inactive). In the case of `COc1ccc(S(=O)(=O)N2CCC(C(=O)NCCC(=O)NCCc3cccc(F)c3)CC2)cc1`, the inhibition is reported as 1.66% (inactive). `Cn1c(N)cc(=O)n(C)c1=S` was tested, and the inhibition was -0.927% (inactive). With `CCOC(=O)N1CCC(O)(c2cc(C)c(C)cc2C)CC1` the inhibition was 0.28% (inactive). For `O=C(NCc1cccnc1)c1ccccc1NC(=O)c1c(F)cccc1F`, the inhibition was 3.29% (inactive). For `COc1ccc(CC(=O)N[C@@H]2c3cc(OC)c(OC)cc3C[C@H]2OCc2ccccc2)cc1`, the inhibition was 2.95% (inactive). For `N/C(=N\OC(=O)N1c2ccccc2Sc2ccccc21)c1ccc(Br)cc1`, the inhibition was 45.8% (active). `COc1ccc(C(=O)OC(C)C(=O)NC2CCCC2)cc1S(=O)(=O)N1CCOCC1` (configuration not stated) was tested, and the inhibition was 2.06% (inactive). In the case of `N/C(=N\OC(=O)c1ccc2c(c1)OCO2)c1ccc(Br)cc1`, the inhibition is reported as 2.72% (inactive). In the case of `CCC(=O)Nc1ccc(-c2ccc(N3CCCCC3)nn2)cc1`, the inhibition is reported as -4.2% (inactive). With `O=C(N/N=C/c1ccc(Br)o1)c1cncc(Br)c1` the inhibition was 0.704% (inactive). `COC(=O)C(C)N=Cc1ccccc1` (configuration not stated) was tested, and the inhibition was 3.52% (inactive). For `Cc1cccc(NC(=O)c2ccc3c(=O)n(CC4CCCO4)c(=S)[nH]c3c2)c1` (configuration not stated), the inhibition was -0.024% (inactive). `CCC1OC(c2ccc([N+](=O)[O-])cc2)=Nc2ccccc21` (configuration not stated) was tested, and the inhibition was -7.92% (inactive). In the case of `CNS(=O)(=O)c1cccc(C(=O)OCCCC(=O)c2ccccc2)c1`, the inhibition is reported as 0.585% (inactive). For `CC1(C)CN(c2ccc(-c3ccnc4ncnn34)cc2)C1=O`, the inhibition was -1.93% (inactive). `O=C(NC(=O)c1ccccc1)Nc1ccccc1O` was tested, and the inhibition was 31.8% (active). In the case of `CC(=O)N(CC(O)CO)c1c(I)c(C(=O)NCC(O)CO)c(I)c(C(=O)NCC(O)CO)c1I` (configuration not stated), the inhibition is reported as -0.483% (inactive). With `COc1ncnc2c1N=C1CC(C)(C)CC(N)=C1S2` the inhibition was 33.8% (active). In the case of `Cc1cc2c(cc1C)NC1(C[C@H]3CCC(=O)N4CC[C@@H](C1)[C@@H]34)C(=NC(C)(C)CC(C)(C)C)N2` (some centres not stated), the inhibition is reported as 2.4% (inactive). With `COc1ccc2oc(C(=O)OCC(=O)N(CC(C)C)c3c(N)n(Cc4ccccc4)c(=O)[nH]c3=O)c(C)c2c1` the inhibition was -9.9% (inactive). `COc1ccc(N2C(=O)C3C(C2=O)C(C(=O)c2ccccc2)N2CCCC32)cc1` (configuration not stated) was tested, and the inhibition was 40% (active). In the case of `COc1ccc(S(=O)(=O)N(C)C[C@H]2OCc3cnnn3CCCC(=O)N([C@H](C)CO)C[C@H]2C)cc1`, the inhibition is reported as 0.96% (inactive). With `CCN(CC)c1ccc(S(=O)(=O)N2CCOCC2)cc1NC(=O)CSc1cccc[n+]1[O-]` the inhibition was 3.85% (inactive). In the case of `CC(CC(=O)C1C(C)C=CCC1(C)C)NNC(N)=O` (configuration not stated), the inhibition is reported as 1.56% (inactive). In the case of `CC(=O)Nc1ccc(Sc2ccccc2C(=O)N2CCCC2)cn1`, the inhibition is reported as 0.55% (inactive). In the case of `Cc1cccc(NC(=O)N(Cc2cc3cc(C)cc(C)c3[nH]c2=O)CC2COCCO2)c1` (configuration not stated), the inhibition is reported as 1.21% (inactive). For `COc1cccc(CNC(=O)C2CCCN(S(=O)(=O)N3CC(C)CC(C)C3)C2)c1` (configuration not stated), the inhibition was -0.397% (inactive). `CCOC(=O)/C(=N\Nc1cc(Cl)ccc1Cl)N1CCN(C)CC1` was tested, and the inhibition was 0.895% (inactive). `CCc1ccc2ncc(C(=O)c3ccccc3)c(N3CCOCC3)c2c1` was tested, and the inhibition was -0.316% (inactive). For `CCN(CC(=O)Nc1cc(Cl)ccc1C)C(=O)CSCc1ccc(C)cc1`, the inhibition was 1.09% (inactive). For `COC(=O)CNC(=O)C(CCSC)NC(C)=O` (configuration not stated), the inhibition was 2.78% (inactive).
